Screens (PubChem BioAssay)
An excerpt weighted towards active compounds, which were near 3.9% of everything screened.
697 NFkB inh – lowers PMA/ionomycin-induced NF-kB signal in 697 B cells; 697 B-cell NF-kB luciferase reporter, 16 h; inhibition, % at 4 µM; 330,000 tested, 0.33% active; in the data active = inhibition above about 35%
CHOP inhibitor – inhibitors of CHOP induction in ER stress response | CHO-K1 CHOP-promoter luciferase, tunicamycin-induced, 15-18 h | inhibition, % at 10 µM | 220,000 tested, 3.8% active;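 active = compounds that reduced the stress-induced luciferase reporter signal by more than about 70% of percent inhibition, limit read from the data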;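 note: 0% = tunicamycin plus vehicle and 100% = wells without tunicamycin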
Gli-Sufu block – blocks Gli-Sufu signaling in a luciferase reporter. 340,000 tested, 0.74% active. inhibition, % at 5 µM. Sufu-KO-LIGHT fibroblasts, Gli luciferase reporter luminescence;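 active = inhibition above about 55%, limit read from the data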;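 note: 0% = DMSO-treated cells and 100% = wells with medium but no cells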
CHOP UPR activ – apoptotic UPR (CHOP) activation; CHO-CHOP luciferase reporter, luminescence; percent of tunicamycin response over DMSO baseline; activation, % at 10 µM; 330,000 tested, 0.34% active; AID 449763;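 active = at 10 µM dose, activation of 40% or more, normalized to positive control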;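 note: 100% = tunicamycin at 10 µg/mL and 0% = DMSO alone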
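Test system: CHO-CHOP cells, stable luciferase reporter of PERK-eIF2a-CHOP signalling | Quantity: 500 CHO-CHOP cells per well | Buffer or medium: F12 plus 10% serum | Compound dosing: 10 µM single point, 0.5% DMSO | Schedule: 6 h compound treatment, 37 °C | Signal: Luciferase luminescence | Control set: Tunicamycin high control, DMSO low control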
UPR XBP1 act – activators of adaptive arm of unfolded protein response (XBP1); activation, % at 20 µM; AID 463104; CHO-XBP1 luciferase reporter, IRE1-XBP1 UPR activation, luminescence; percent of tunicamycin response, DMSO as zero; 330,000 tested, 0.33% active;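 active = versus positive control, 20 µM dose yields 30% or more activation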;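 note: 100% = tunicamycin at 10 µg/mL and 0% = DMSO only wells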
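incubation = overnight seeding at 37 °C, 6 h compound treatment at 37 °C | assay system = CHO-XBP1 cells stably carrying IRE1-XBP1-driven luciferase reporter | input = 1000 cells per well | detection = luciferase luminescence | dosing = single point, 20 µM final compound, 1% DMSO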
Jurkat NFkB inh – inhibitors of the PMA/ionomycin-induced NF-kB reporter in Jurkat cells; 330,000 tested, 0.53% active; AID 435003; inhibition, % at 4 µM; PMA/ionomycin-induced NF-kB luciferase reporter, luminescence; in the data active = inhibition above about 50%
Gli antag conf – Gli-SUFU antagonism confirmation, single concentration. shares compounds with Gli-Sufu block. Sufu-KO-LIGHT cells, Gli luciferase reporter, luminescence. inhibition, % at 5 µM. 2,500 tested, 40% active;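 active = mean inhibition at 5 µM reaching about 45%, limit read from the data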;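 note: plate controls were DMSO-treated cells for no effect and wells lacking cells for full effect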
Gli cytotox – cytotoxic in Gli-SUFU antagonist counter-screen | shares compounds with Gli-Sufu block | Sufu-KO-LIGHT cells cytotoxicity, ATP luminescence | cytotoxicity, % at 5 µM | 2,500 tested, 32% active | AID 651994;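 active = mean cytotoxicity at 5 µM above about 25%, limit read from the data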;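 note: cells exposed to compound overnight for roughly 16 to 18 hours; plate controls were DMSO wells with cells for no effect and medium without cells for full effect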
Wnt3a cs – inhibits Wnt3a reporter, counter-screen for Gli-SUFU antagonists | shares compounds with Gli-Sufu block | Wnt-LIGHT cells, Wnt3a-driven luciferase reporter, luminescence | inhibition, % at 6.25 µM | 2,500 tested, 20% active;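 active = mean inhibition above about 25%, limit read from the data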
The depositor's hits bear a star; x = no result given.

SMILES	697 NFkB inh	CHOP inhibitor	Gli-Sufu block	CHOP UPR activ	UPR XBP1 act	Jurkat NFkB inh	Gli antag conf	Gli cytotox	Wnt3a cs
Cc1ccccc1N(CC(=O)NC1CCCC1)C(=O)c1oc(C(C)(C)C)cc1C	0	15	10	-1	-5	-11	x	x	x
COc1ccc(Cn2c(-c3ccc(C)cc3)c[n+]3ccccc23)cc1	23	-2	85*	5	3	37	86*	29*	36*
CCCCCCCN1C2=NCCCN2c2ccccc21	-1	15	59*	0	1	21	41	4	16
CCC(=O)c1ccccc1OCCCN1CCC(Cc2ccccc2)CC1	-38	x	52	1	-3	10	21	33*	-37
CC(C)(C)N(Cc1ccccc1)C(=O)COC(=O)c1ccc2ccccc2n1	3	x	7	0	-2	-3	x	x	x
Cc1cc(OCC(=O)OCC(=O)NC2CCCCC2C)ccc1Cl (stereo not drawn)	12	x	-3	-2	0	2	x	x	x
Cc1ccc2c(c1)c1c(n2CC(O)Cn2c(C)nc3ccccc32)C(=O)CCC1 (stereo not drawn)	-13	30	4	2	0	-3	x	x	x
O=C(NNC(=O)c1cccc(Cl)c1)NNC(=O)c1cccc(Cl)c1	-3	x	53	1	-1	5	12	-12	-12
Cc1nc2ccccc2n1CC(=O)NC(C)C1CC2CCC1C2 (stereo not drawn)	-11	34	60*	-2	-1	28	54*	15	15
CCCCOc1ccccc1NC(=O)c1scc2c1OCCO2	x	39	56*	x	x	x	15	15	-46
COc1ccccc1C(=O)N/C(=C\c1ccc(Br)cc1)C(=O)NCC(=O)O	-2	-6	97*	2	0	4	14	0	13
CCCCOc1ncnc2c1[nH]c1ccc(F)cc12	-8	x	58*	8	1	30	56*	29*	12
C=C(C(=O)Nc1ccccc1)c1ccc(C)cc1	13	x	-10	0	-2	3	x	x	x
COc1ccc(OC)c(/C=C2\SC(N3CCCC(C)C3)=NC2=O)c1 (stereo not drawn)	26	x	64*	3	0	0	14	12	-22
CC(=O)Nc1ccc(N2C(=O)CSC2c2c(F)cccc2Cl)cc1 (stereo not drawn)	11	17	52	-2	3	1	9	13	-15
O=C(NCC1CCCN(C(=O)Cc2ccccc2Cl)C1)c1ccc(F)cc1 (stereo not drawn)	-21	x	2	0	-8	2	x	x	x
CCOC(=O)N1CCN(C(=O)COC(=O)CSc2ccc([N+](=O)[O-])cc2)CC1	20	x	-5	1	-1	17	x	x	x
CC12CCC(=O)C=C1CCC1C2CCC2(C)C1CC1C3C(=O)N(Cc4ccccc4)C(=O)C3CC(=O)C12 (stereo not drawn)	x	x	3	x	x	x	x	x	x
CCc1ccc(-n2cc(-c3ccc(F)cc3)[n+]3c2SCCC3)cc1	24	13	86*	0	1	39	90*	45*	33*
CCN(CC(=O)NCc1cccs1)C(=O)/C=C/c1cc(Br)ccc1OC(F)F	26	x	54	2	0	1	35	13	-8
COc1ccccc1CN1CC(C(=O)NCCc2ncccc2C)CCC1=O (stereo not drawn)	18	x	-2	-2	-3	11	x	x	x
O=C(N/N=C/c1cn(CCOc2ccccc2)c2ccccc12)c1ccncc1	22	-2	55	2	2	-3	18	-1	14
COc1cc(/C=C/c2ccc(O)cc2)cc(OC)c1	-44	-7	-37	6	8	-9	x	x	x
Cc1cccc(N2C(=O)C3CCCN3C2=S)c1C (stereo not drawn)	9	x	-2	0	-1	-11	x	x	x
COc1cc(C2c3cc4c(cc3OC(NNC(N)=O)C2C)OCO4)cc(OC)c1OC (stereo not drawn)	x	x	56*	x	x	x	55*	62*	8
SMILES	697 NFkB inh	CHOP inhibitor	Gli-Sufu block	CHOP UPR activ	UPR XBP1 act	Jurkat NFkB inh	Gli antag conf	Gli cytotox	Wnt3a cs
O=C(CSc1nnc(-c2ccccc2)o1)Nc1ccccc1F	-159	11	-11	-1	-3	-33	x	x	x
Cc1cc(NC(=O)CSc2nc3cc(Cl)ccc3o2)no1	-2	x	-12	2	0	-6	x	x	x
NC(=O)CN1C(=O)NC2(CCOc3ccccc32)C1=O (stereo not drawn)	-7	x	22	0	3	-3	x	x	x
COc1ccc(CNC2CCN(Cc3ccccc3)CC2)cc1	9	x	58*	1	-2	8	18	8	-9
COCCNC(=O)CCN1N=C(c2ccccc2)CCC1=O	9	x	16	0	-3	-19	x	x	x
COc1cc2c(c(OC)c1OC)-c1ccc(SC)c(=O)cc1C(N)CC2 (stereo not drawn)	x	x	56*	x	x	x	55*	63*	-3
COc1ccc2nc3sc(C(=O)NCCCN4CCc5ccccc5C4)cc3cc2c1	6	8	-20	-1	-2	-31	x	x	x
CC(C)CC(=O)NC(=S)NNC(=O)c1ccc([N+](=O)[O-])cc1	0	29	-2	0	-2	1	x	x	x
COc1ccc(NS(=O)(=O)c2cccc(C(=O)NC3CCN(Cc4ccccc4)CC3)c2)cc1	-46	x	57*	-1	-2	15	35	10	11
Cc1cccc(N2CCN(S(=O)(=O)c3c(C)noc3/C=C/N(C)C)CC2)c1C	-38	x	9	1	-5	-7	x	x	x
Cc1nnsc1C(=O)NC1CCCc2c1cnn2-c1ccc(F)cc1F (stereo not drawn)	21	x	65*	7	-5	49	56*	13	-4
CCn1c(-c2ccsc2)nc2c1c(=O)[nH]c(=O)n2Cc1ccccc1	-1	-3	62*	-2	5	-5	27	1	-8
Cc1ccc(CSc2ccc3nnc(-c4cccnc4)n3n2)cc1	0	-7	52	2	3	13	14	3	-3
Nc1cc(S(=O)(=O)N2CCOCC2)ccc1Oc1cccc(Br)c1	-20	x	2	-1	-3	10	x	x	x
CC(C)Oc1ccc(CCNC(=O)C2CCC(=O)N(Cc3cccc(F)c3)C2)cc1 (stereo not drawn)	-23	x	57*	4	-2	-22	11	-9	-54
